# CXCR6 block = blocks human CXCR6 beta-arrestin recruitment; inhibition, % at 20 µM; 360,000 tested, 0.36% active; AID 602244; O00574; CHO-K1 PathHunter CXCR6 beta-arrestin, luminescence; in the data active means inhibition above about 34%, passing the limit was not always enough;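 further: antagonist mode with CXCL16 agonist at 10 nM final; 0% = 10 nM CXCL16 with DMSO and 100% = unstimulated wells without agonist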
# APJ antag = APJ receptor antagonism | 330,000 tested, 0.32% active | CHO-K1 APJ beta-arrestin complementation, luminescence | P35414 | inhibition, % at 20 µM | AID 2521;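 active means inhibition above about 40% at 20 µM, limit read from the data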;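 further: cells challenged with 10 nM apelin-13 agonist together with compound; plate controls were apelin-13 plus DMSO wells for no effect and DMSO wells lacking apelin-13 for full effect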
# APJ ag = activates the human apelin receptor APJ. P35414. activation, % at 20 µM. AID 2520. 330,000 tested, 0.11% active. CHO-K1 APJ PathHunter beta-arrestin, luminescence; 0% DMSO wells, 100% apelin;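 active means activation more than six SD over the plate average, tested at 20 µM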;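 further: 0% = DMSO alone and 100% = apelin-13 at 10 nM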
#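 system = engineered CHO-K1 APJ arrestin reporter cells | input = 1000 cells per well | timing = overnight seeding, 90 min compound at 25 °C, 1 h detection | measured by = enzyme-fragment complementation luminescence | read-out = beta-arrestin recruitment to APJ as agonist activity, luminescent signal | control set = negative DMSO alone, positive Apelin-13 at 10 nM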
# EBI2 antag = EBI2 (human) antagonism; P32249; EBI2 beta-arrestin recruitment, luminescence, 7a,25-OHC stimulated; inhibition, % at 5 µM; 360,000 tested, 0.81% active; in the data active means inhibition above about 38%;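 further: enzyme fragment complementation signal reports receptor beta-arrestin coupling in cells; 0% = agonist plus DMSO wells and 100% = wells without agonist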
# Target sequence (P32249 whole entry, looked up, the tested form may be a part): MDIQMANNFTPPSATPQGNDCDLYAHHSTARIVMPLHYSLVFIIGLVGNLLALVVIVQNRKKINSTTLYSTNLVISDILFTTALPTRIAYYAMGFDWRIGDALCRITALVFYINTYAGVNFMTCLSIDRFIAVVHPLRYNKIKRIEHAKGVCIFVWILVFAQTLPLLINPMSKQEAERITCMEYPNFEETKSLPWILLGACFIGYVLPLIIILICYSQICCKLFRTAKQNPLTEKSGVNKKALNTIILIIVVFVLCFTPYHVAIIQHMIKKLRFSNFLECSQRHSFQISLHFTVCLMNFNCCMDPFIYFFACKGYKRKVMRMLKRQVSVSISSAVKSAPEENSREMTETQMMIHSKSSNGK
# CCR6 antag = antagonists of human CCR6 receptor; P51684; CHO-K1 CCR6 PathHunter beta-arrestin, luminescence, CCL20-stimulated; inhibition, % at 20 µM; 340,000 tested, 0.49% active; AID 493098;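 active means compounds whose inhibition of the agonist-driven luminescence signal at 20 µM reaches about 50%, limit read from the data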;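 further: cells stimulated with CCL20 at 14 nM final; plate controls were DMSO with CCL20 for no effect and DMSO without agonist for full effect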
# Active calls of the source: *; x = no result shown. Compounds with a hit are over-represented: about 1.5% of the library has one in this group of screens.
SMILES,CXCR6 block,APJ antag,APJ ag,EBI2 antag,CCR6 antag
NC(=O)c1cc(-c2ccccc2)sc1NC(=O)Cc1ccc(S(=O)(=O)N2CCOCC2)s1,-1.3,6.4,0.2,49.7*,-16.5
CCc1nc2ccc(C(=O)N(C)Cc3ccco3)cn2c1N(C)CCCc1ccccc1,10.8,x,x,5.8,x
CCN(CC)S(=O)(=O)c1ccc2oc(C(=O)NCc3ccc(F)cc3)c(C)c2c1,4.7,-0.8,-0.1,49.6*,10.9
CN(C)c1ncc(C2=C(Cl)C(=O)C(N3CCCC3)=C(Cl)C2=O)s1,13.9,-20.2,7.7,-9.3,90.6*
COC(=O)c1ccc2c(=O)n(CCCCCC(=O)N3CCN(c4ccccc4)CC3)c(=O)[nH]c2c1,1.7,-34.2,38.2*,-20.3,-10.2
Cc1cccc(C)c1NC(=O)C(c1cccc2ccccc12)n1c(=O)c(-c2cc3ccccc3[nH]2)nc2ccccc21 (configuration not stated),x,x,x,5.1,x
CN(C)CC(CCC(CN(C)C)C(=O)c1ccccc1)C(=O)c1ccccc1 (configuration not stated),75.6*,x,x,46.6*,98.1*
O=CNc1cc(-c2ccoc2)cn2c(-c3ccc(F)cc3)cnc12,9.2,x,x,10.4,x
O=C(O)c1ccccc1NS(=O)(=O)c1ccc(N/N=C/c2ccc(O)c(O)c2)c([N+](=O)[O-])c1,21.6,x,x,6.2,50.0*
O=C(COC(=O)C1CCN(S(=O)(=O)c2cccs2)CC1)c1ccc2c(c1)OCCO2,-9.0,11.6,-2.6,1.0,9.9
Cc1ccc(N=C2C(=O)Nc3ccc(C)c(Br)c32)cc1,35.5,5.2,-8.6,1.8,99.2*
N#Cc1cc(Oc2cccc3cccnc23)c(-n2nnc3ccccc32)cc1C#N,-5.4,-9.0,2.9,79.2*,11.1
Cc1ccc(NC2=C/C(=N\S(=O)(=O)c3cccs3)c3ccccc3C2=O)c(C)c1,33.1,23.6,-5.9,25.6,59.1*
O=C(/C=C/c1ccccn1)c1cc(Br)ccc1O,4.9,-5.2,0.1,10.7,59.3*
CCc1ccc(-c2cc(C(=O)NCCCn3ccnc3)c3ccccc3n2)s1,x,5.0,-0.1,x,x
O=C(O)c1cc(N=Nc2c(O)ccc3ccccc23)cc(C(=O)O)c1,27.9,x,x,15.1,57.4*
C=CC(=O)N1C/C(=C/c2ccc(Cl)cc2)C(=O)/C(=C\c2ccc(Cl)cc2)C1,49.7*,x,x,74.7*,61.8*
NC(Cc1ccc(Cl)cc1)c1csc(NC(=O)NCC2CCCCC2)n1 (configuration not stated),-14.6,x,x,-18.8,x
COc1cccc(/C=N/Nc2nc(Nc3ccc([N+](=O)[O-])cc3)nc(N3CCCC3)n2)c1O,45.4*,-9.1,0.5,13.2,68.6*
CCOC(=O)C1(C)CCCN(C(=O)Cc2ccc3ccccc3c2)C1 (configuration not stated),-6.0,x,x,-6.8,x
CC(C)(C)c1cnnn1-c1ccc(C(=O)CCl)cc1,12.4,19.5,-3.8,7.8,64.6*
CNC(=S)N1N=C(c2ccc(Br)cc2)CC1c1ccc(N(C)C)cc1 (configuration not stated),-8.1,-17.4,-0.7,93.5*,2.2
ON1C2CCCCC2N(O)C1c1c(F)c(F)c(F)c(F)c1F (configuration not stated),17.5,30.4,-11.9,-1.4,52.7*
NS(=O)(=O)c1ccc(Nc2ccc([N+](=O)[O-])c3nonc23)cc1,31.2,35.4,-6.0,4.8,63.5*
Cc1ccc2c(c1)c(C1=c3ccccc3=NC1=O)c(O)n2C,26.2,26.4,0.6,6.3,50.8*
SMILES,CXCR6 block,APJ antag,APJ ag,EBI2 antag,CCR6 antag
O=C1N=c2ccccc2=C1c1sc(Nc2ccc(O)cc2)nc1O,50.2*,x,x,3.7,57.0*
O=C1/C(=C\c2ccc(Cl)c(Cl)c2)CN(C(=O)CCN2CCOCC2)C/C1=C/c1ccc(Cl)c(Cl)c1,31.7,x,x,89.6*,55.5*
COc1cccc2sc(Nc3nnc(-c4ccc(F)cc4)o3)nc12,-7.0,0.6,-2.6,-5.9,-4.8
Cc1ccccc1CS(=O)(=O)c1nnc([C@H](CC(C)C)NC(=O)OC(C)(C)C)o1,26.7,30.5,-1.4,13.0,53.3*
CCc1nc2c(OCc3cc(Cl)cc(Cl)c3)cccn2c1N(C)C(=O)c1cccc(OC)c1,22.8,x,x,20.1,x
COCCNC(=O)/C(C#N)=C/c1ccc(N2CCOCC2)o1,52.1*,0.4,-0.3,-9.3,19.1
CCOc1ccc2nc(N3C(=O)CNC3=S)sc2c1,32.2,12.6,-4.3,-17.1,60.4*
COc1ccccc1C(=O)NNC1=C(C(=O)C(F)(F)F)CCC1,44.3*,19.0,-2.9,8.6,59.4*
CCN1CCCSC1=S,1.4,x,x,1.1,x
N#Cc1cc(N2CCCCC2)c([N+](=O)[O-])cc1C#N,3.5,-11.8,-1.0,3.5,-8.8
CC(C)C[C@H](N)c1nnc(S(=O)(=O)Cc2cccc(F)c2)o1,12.9,-0.9,0.1,-3.5,12.8
COCCCN1C(=O)c2ccc(C(=O)Nc3ccccc3OC)cc2C1=O,-2.1,13.2,0.5,8.0,1.3
CC(CCc1ccccc1)NC(=S)NC(=O)c1ccco1 (configuration not stated),11.7,0.4,-3.0,0.8,0.5
COc1ccc(N2C(=O)CC(Sc3nnnn3-c3ccc(F)cc3)C2=O)cc1 (configuration not stated),102.2*,-34.2,-2.1,-0.8,96.0*
COc1cc2c(=O)n(CCC(=O)NCC3CCCO3)c(=O)n(CC(=O)Nc3ccccc3C)c2cc1OC (configuration not stated),-10.4,15.7,-1.8,3.9,-9.1
N/C(=N\OC(=O)c1ccc(Cl)c(Cl)c1)c1ccccn1,-14.6,-103.3,9.6,-18.9,-20.2
CCOC(=O)c1ccc(NC(=O)CCS(=O)(=O)Cc2ccccc2)cc1,-3.5,13.0,7.4,-3.6,6.9
O=NN(CCF)C(=O)NC1CCS(=O)(=O)CC1,-0.9,x,x,7.5,x
COc1ccc(NC(=O)c2cc(C3CCCCN3C(=O)CCc3ccccc3)on2)c(C)c1 (configuration not stated),5.0,x,x,0.2,x
CNc1nc(Nc2ccc(C)cc2C)c2sccc2n1,2.9,x,x,-15.3,x
CCOc1ccc2oc(C(=O)N3CCN(Cc4ccccc4)CC3)c(C)c2c1,0.2,8.1,-0.4,44.1*,4.9
CC(C)NC(=O)C1(C)CCN1C(=O)c1ccccc1Oc1ccccc1 (configuration not stated),7.1,x,x,-1.1,x
CSc1nnc2c3cc(F)ccc3n(Cc3ccccc3)c2n1,0.0,22.6,-1.2,-0.8,-8.1
c1ccc(NN=C(c2ccccc2)c2cccs2)cc1,5.2,x,x,18.9,x
COc1cc(/C=C2\SC(c3ccccc3)=NC2=O)cc(Cl)c1O,37.1,x,x,-4.8,73.8*
N#C/C(=C/c1ccc(N2CCCCCC2)o1)c1ccc(Cl)cc1,23.6,30.6,-1.3,42.5*,42.2

# Source: PubChem BioAssay (Sanford-Burnham Center for Chemical Genomics)
